{
  "source": "ChEMBL document CHEMBL4017520",
  "about": "“Discovery, Structure-Activity Relationship, and Antiparkinsonian Effect of a Potent and Brain-Penetrant Chemical Series of Positive Allosteric Modulators of Metabotropic Glutamate Receptor 4” (J Med Chem, 2017)",
  "key": {"[1]": {"assay": "Ratio of drug level in Sprague-Dawley rat brain to plasma at 1 mg/kg, iv after 1 hr post dose administered as single dose by LC-MS/MS analysis", "assay_type": "ADME, organism-based", "settings": "read-out: BPR", "in_short": "(§1)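 Single iv dose, 1 mg/kg in rat or 2 mg/kg in mouse; plasma PK parameters derived; brain/plasma ratio taken at 1 h postdose (rat) or 30 min postdose (mouse). Mean of 3 rats; 2 mice for mouse Cmax and brain/plasma.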"}, "[2]": {"assay": "Half life in Sprague-Dawley rat plasma at 30 mg/kg, ip administered as single dose by LC-MS/MS analysis", "assay_type": "ADME, organism-based", "in_short": "(§2)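 Single dose ip (10 or 30 mg/kg, rat) or oral (10 mg/kg, rat or mouse); plasma Cmax, Tmax, half-life, AUC0−inf derived; brain concentration and brain/plasma ratio at 30 min postdose. Mean of 3 rats or 2 mice.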"}, "[3]": {"assay": "Activity at COMT (unknown origin) up to 10 uM", "assay_type": "ADME", "settings": "human"}, "[4]": {"assay": "Plasma concentration in Sprague-Dawley rat at 30 mg/kg, ip after 30 mins", "assay_type": "ADME, organism-based", "in_short": "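Rats dosed 30 mg/kg ip; plasma sampled over time, brain measured at 30 and 60 min; brain/plasma ratio averaged over 30 and 60 min.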"}, "[5]": {"assay": "Drug uptake in C57BL/6 mouse brain at 10 mg/kg, po after 30 mins post dose administered as single dose by LC-MS/MS analysis", "assay_type": "ADME, organism-based", "settings": "read-out: Drug uptake", "in_short": "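Mice given 10 mg/kg orally. Plasma Cmax was determined and brain concentration measured at 30 min postdose. Values are the mean (±SEM) of 2 mice.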"}, "Brain [6]": {"test_system": "Brain", "assay": "Fraction unbound in Sprague-Dawley rat brain at 30 mg/kg, ip after 60 mins", "assay_type": "ADME, organism-based", "settings": "in vivo, 1 h"}, "[7]": {"target": "T1, Metabotropic glutamate receptor 4 (Homo sapiens, UniProt Q14833)", "T1 sequence (Q14833 whole entry)": "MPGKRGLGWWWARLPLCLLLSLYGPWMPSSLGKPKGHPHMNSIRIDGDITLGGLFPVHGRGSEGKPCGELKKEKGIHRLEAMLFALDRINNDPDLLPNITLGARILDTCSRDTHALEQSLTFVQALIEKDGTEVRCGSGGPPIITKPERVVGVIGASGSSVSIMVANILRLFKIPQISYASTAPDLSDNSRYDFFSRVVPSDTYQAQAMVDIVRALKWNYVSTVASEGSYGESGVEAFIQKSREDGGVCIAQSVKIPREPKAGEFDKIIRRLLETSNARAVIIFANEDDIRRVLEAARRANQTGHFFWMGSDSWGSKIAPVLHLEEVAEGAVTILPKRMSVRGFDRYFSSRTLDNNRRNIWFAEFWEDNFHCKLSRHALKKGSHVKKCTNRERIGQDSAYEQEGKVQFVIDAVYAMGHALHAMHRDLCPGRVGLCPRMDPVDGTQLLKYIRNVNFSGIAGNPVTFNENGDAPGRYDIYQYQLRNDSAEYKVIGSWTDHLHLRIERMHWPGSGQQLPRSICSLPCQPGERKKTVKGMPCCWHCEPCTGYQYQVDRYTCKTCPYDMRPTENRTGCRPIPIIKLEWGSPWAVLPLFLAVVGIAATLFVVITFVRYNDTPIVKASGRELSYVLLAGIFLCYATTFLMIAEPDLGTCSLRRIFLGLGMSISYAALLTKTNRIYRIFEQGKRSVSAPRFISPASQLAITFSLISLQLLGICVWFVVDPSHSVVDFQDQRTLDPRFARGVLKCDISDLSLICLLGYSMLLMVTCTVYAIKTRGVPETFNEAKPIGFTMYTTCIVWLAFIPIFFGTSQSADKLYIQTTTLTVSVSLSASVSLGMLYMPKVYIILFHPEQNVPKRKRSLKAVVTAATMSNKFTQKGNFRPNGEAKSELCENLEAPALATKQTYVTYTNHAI", "assay": "Positive allosteric modulation of recombinant human mGlu4 receptor expressed in HEK293 cells co-expressing Gi/Gq assessed as increase in glutamate-induced calcium flux preincubated for 10 mins followed by glutamate addition measured for 3 mins by Fluo4-AM dye based fluorescence assay", "assay_type": "functional, cell-based", "settings": "read-out: EC50"}, "[8]": {"assay": "AUC (0 to infinity) in Sprague-Dawley rat at 1 mg/kg, iv administered as single dose by LC-MS/MS analysis", "assay_type": "ADME, organism-based", "parameters": "dose 1 mg/kg, route intravenous, time infinity", "settings": "in vivo"}, "[9]": {"assay": "Ratio of fraction unbound in Sprague-Dawley rat brain at 30 mg/kg, ip after 120 mins to EC50 for rat mGlu4 receptor expressed in HEK293 cells"}, "[10]": {"assay": "Oral bioavailability in Sprague-Dawley rat plasma at 10 mg/kg administered as single dose by LC-MS/MS analysis", "assay_type": "ADME, organism-based"}, "[11]": {"assay": "AUC (0 to infinity) in Sprague-Dawley rat plasma at 30 mg/kg, ip administered as single dose by LC-MS/MS analysis", "assay_type": "ADME, organism-based", "parameters": "dose 30 mg/kg, time infinity, route intraperitoneal", "in_short": "(§3)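 Rats dosed ip at 10 or 30 mg/kg. Plasma Cmax, Tmax, half-life and AUC0–inf were determined. Brain concentration was measured 30 min postdose, and brain/plasma ratio was taken at 30 min. Values are the mean (±SEM) of 3 rats.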"}, "[12]": {"assay": "Drug uptake in Sprague-Dawley rat brain at 30 mg/kg, ip after 240 mins", "assay_type": "ADME, organism-based", "settings": "read-out: Drug uptake"}, "Mus musculus [13]": {"test_system": "Mus musculus", "assay": "Half life in C57BL/6 mouse at 2 mg/kg, iv administered as single dose by LC-MS/MS analysis", "assay_type": "ADME, organism-based", "settings": "in vivo", "in_short": "as §1"}, "[14]": {"assay": "Cmax in Sprague-Dawley rat plasma at 10 mg/kg, ip administered as single dose by LC-MS/MS analysis", "assay_type": "ADME, organism-based", "parameters": "dose 10 mg/kg, route intraperitoneal", "in_short": "as §3"}, "[15]": {"assay": "Ratio of drug level in Sprague-Dawley rat brain to plasma at 30 mg/kg, ip after 30 mins post dose administered as single dose by LC-MS/MS analysis", "assay_type": "ADME, organism-based", "settings": "read-out: BPR", "in_short": "as §2"}, "Brain [16]": {"test_system": "Brain", "assay": "Fraction unbound in Sprague-Dawley rat brain at 30 mg/kg, ip after 30 mins", "assay_type": "ADME, organism-based", "settings": "in vivo, 0.5 h"}, "Rattus norvegicus": {"species_on_record": "Rattus norvegicus", "assay": "Activity at AMPA glutamate receptor in rat cerebral cortex at 10 uM", "in_short": "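Inhibition of orthosteric ligand binding to NMDA, AMPA and kainate receptors on rat cerebral cortex membranes, tested up to 10 μM.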"}, "Mus musculus [17]": {"test_system": "Mus musculus", "assay": "Anti-parkinson's activity in ip dosed C57BL/6 mouse assessed as reversal of haloperidol-induced catalepsy after 40 mins", "assay_type": "functional, organism-based"}, "[18]": {"target": "D(1A) dopamine receptor (Homo sapiens) (UniProt P21728)", "sequence (P21728 whole entry)": "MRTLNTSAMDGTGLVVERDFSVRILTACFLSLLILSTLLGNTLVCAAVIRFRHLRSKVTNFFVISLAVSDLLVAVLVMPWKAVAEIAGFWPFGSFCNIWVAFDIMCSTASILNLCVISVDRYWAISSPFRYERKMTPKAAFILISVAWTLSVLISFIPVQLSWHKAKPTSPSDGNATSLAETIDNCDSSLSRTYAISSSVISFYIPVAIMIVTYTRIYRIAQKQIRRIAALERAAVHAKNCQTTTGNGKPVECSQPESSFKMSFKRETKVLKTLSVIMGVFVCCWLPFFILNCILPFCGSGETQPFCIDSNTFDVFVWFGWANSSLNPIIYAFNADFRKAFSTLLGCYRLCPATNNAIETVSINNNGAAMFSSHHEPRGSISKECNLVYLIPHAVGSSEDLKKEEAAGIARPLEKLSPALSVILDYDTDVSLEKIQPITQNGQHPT", "assay": "Antagonist activity at D1 receptor (unknown origin) at 10 uM"}, "[19]": {"target": "Interleukin-1 receptor-associated kinase 4 (Homo sapiens) (UniProt Q9NWZ3)", "assay": "Inhibition of IRAK4 (unknown origin) at 10 uM"}, "[20]": {"target": "Adenosine receptor A2a (Homo sapiens) (UniProt P29274)", "sequence (P29274 whole entry)": "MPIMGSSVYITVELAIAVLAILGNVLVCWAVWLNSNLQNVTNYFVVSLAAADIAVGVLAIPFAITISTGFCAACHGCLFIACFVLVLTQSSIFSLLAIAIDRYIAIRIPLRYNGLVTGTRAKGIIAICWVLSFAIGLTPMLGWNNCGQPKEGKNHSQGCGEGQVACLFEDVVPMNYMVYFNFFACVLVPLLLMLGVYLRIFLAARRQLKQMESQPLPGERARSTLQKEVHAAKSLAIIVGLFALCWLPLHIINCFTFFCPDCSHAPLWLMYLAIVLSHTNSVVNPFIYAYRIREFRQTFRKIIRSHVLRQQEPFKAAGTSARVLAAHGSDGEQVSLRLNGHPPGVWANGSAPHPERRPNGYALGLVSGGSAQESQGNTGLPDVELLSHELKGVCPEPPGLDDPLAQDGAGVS", "assay": "Antagonist activity at A2A receptor (unknown origin) at 10 uM"}, "[21]": {"target": "D(2) dopamine receptor (Homo sapiens) (UniProt P14416)", "sequence (P14416 whole entry)": "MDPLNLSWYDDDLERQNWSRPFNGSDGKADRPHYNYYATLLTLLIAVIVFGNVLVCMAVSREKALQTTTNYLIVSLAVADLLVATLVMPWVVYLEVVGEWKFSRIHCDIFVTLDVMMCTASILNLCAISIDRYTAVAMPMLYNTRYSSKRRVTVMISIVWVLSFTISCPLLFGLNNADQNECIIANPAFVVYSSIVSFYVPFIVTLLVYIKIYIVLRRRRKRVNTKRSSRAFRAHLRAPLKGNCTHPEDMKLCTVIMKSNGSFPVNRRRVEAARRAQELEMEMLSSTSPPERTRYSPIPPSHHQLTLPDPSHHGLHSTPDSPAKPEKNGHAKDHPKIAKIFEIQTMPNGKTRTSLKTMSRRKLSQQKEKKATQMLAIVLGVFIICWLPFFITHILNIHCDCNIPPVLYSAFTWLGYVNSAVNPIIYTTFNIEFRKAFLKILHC", "assay": "Antagonist activity at D2L receptor (unknown origin) at 10 uM"}, "[22]": {"target": "Metabotropic glutamate receptor 8 (Homo sapiens) (UniProt O00222)", "assay": "Agonist activity at human mGlu8 receptor expressed in HEK293 cells co-expressing Gi/Gq assessed as increase in intracellular calcium level at 10 uM after 10 mins by Fluo4-AM dye based fluorescence assay relative to control", "assay_type": "functional, cell-based", "in_short": "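Human mGluR8 in transiently transfected HEK293 cells loaded with Fluo4-AM. Compound alone was added and fluorescence followed for 10 min. Stimulation is expressed relative to the maximal glutamate response.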"}, "[23]": {"target": "Receptor-type tyrosine-protein kinase FLT3 (Homo sapiens) (UniProt P36888)", "sequence (P36888 whole entry)": "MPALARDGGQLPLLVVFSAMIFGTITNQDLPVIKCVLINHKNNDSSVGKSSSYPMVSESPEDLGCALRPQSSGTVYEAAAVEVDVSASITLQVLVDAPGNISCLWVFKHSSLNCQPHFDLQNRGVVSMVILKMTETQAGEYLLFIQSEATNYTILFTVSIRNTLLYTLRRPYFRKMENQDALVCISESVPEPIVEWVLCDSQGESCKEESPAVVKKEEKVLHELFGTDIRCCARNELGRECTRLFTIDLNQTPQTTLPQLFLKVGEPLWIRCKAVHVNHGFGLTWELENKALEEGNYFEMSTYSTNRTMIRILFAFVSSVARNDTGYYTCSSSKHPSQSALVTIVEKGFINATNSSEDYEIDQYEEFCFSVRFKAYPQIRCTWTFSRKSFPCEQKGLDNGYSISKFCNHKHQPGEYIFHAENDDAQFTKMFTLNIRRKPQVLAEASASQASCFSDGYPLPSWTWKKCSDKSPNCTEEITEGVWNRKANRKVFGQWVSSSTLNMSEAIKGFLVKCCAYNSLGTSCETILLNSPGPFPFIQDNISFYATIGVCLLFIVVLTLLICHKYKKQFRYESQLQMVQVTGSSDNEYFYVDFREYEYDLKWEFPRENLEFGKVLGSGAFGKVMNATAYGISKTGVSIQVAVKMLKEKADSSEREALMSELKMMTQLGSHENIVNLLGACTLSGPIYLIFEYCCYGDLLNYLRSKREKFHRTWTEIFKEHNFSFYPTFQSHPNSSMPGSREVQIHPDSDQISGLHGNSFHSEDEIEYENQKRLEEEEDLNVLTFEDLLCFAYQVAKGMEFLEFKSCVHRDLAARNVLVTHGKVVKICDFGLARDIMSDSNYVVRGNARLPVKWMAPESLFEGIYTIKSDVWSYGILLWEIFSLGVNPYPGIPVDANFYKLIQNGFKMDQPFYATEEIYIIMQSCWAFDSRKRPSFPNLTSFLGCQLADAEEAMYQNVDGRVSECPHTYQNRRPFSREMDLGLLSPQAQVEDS", "assay": "Inhibition of Flt3 (unknown origin) at 10 uM relative to control"}, "[24]": {"target": "T1, Metabotropic glutamate receptor 4", "assay": "Positive allosteric modulation of recombinant human mGlu4 receptor expressed in HEK293 cells co-expressing chimeric Gi/Gq assessed as increase in EC20 glutamate-induced calcium flux preincubated for 10 mins followed by glutamate addition measured for 3 mins by Fluo4-AM dye based fluorescence assay relative to control", "assay_type": "functional, cell-based"}, "[25]": {"target": "Metabotropic glutamate receptor 3 (Homo sapiens) (UniProt Q14832)", "sequence (Q14832 23-879 limits assumed)": "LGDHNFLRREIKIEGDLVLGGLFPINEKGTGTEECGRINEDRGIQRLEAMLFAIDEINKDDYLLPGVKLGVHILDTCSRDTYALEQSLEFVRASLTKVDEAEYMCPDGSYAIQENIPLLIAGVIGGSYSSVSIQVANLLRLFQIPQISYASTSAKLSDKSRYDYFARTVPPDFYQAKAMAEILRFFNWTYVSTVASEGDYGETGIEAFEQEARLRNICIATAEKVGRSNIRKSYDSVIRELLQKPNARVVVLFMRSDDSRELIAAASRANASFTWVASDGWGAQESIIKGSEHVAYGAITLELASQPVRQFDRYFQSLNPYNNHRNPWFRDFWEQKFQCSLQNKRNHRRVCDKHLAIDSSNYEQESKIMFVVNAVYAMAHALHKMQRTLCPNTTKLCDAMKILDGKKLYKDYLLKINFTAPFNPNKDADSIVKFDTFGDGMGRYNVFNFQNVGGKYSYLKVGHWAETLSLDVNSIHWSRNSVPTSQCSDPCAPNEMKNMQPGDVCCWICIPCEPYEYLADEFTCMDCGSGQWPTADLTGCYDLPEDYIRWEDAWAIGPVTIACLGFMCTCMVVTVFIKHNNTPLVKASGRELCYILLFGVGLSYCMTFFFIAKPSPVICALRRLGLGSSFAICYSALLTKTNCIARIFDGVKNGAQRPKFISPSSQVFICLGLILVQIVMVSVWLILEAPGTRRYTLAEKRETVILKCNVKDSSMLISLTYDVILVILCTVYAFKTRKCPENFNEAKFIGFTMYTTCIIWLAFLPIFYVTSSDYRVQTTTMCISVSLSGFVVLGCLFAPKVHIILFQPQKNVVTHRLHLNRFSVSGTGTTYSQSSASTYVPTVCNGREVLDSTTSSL", "assay": "Activity at human mGlu3 receptor expressed in HEK293 cells co-expressing Gi/Gq assessed as effect on EC20/EC80 glutamate-induced intracellular calcium level up to 10 uM preincubated for 10 mins followed by glutamate addition measured for 3 mins by Fluo4-AM dye based fluorescence assay", "assay_type": "functional, cell-based", "in_short": "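HEK-293 cells were electroporated with the human mGluR plus a promiscuous or chimeric G protein and cultured 24 h, then serum-starved 3 h. Cells were loaded 1.5 h with 1 μM Fluo4-AM in HBSS/HEPES buffer with probenecid and 0.1% BSA. Compound was added for 10 min, then glutamate at EC20 (PAM) or EC80 (NAM), and fluorescence (ex 485/em 525) was read for 3 min.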"}, "[26]": {"target": "Metabotropic glutamate receptor 3 (Homo sapiens) (UniProt Q14832)", "assay": "Activity at human mGlu3 receptor expressed in HEK293 cells co-expressing Gi/Gq assessed as effect on intracellular calcium level up to 10 uM after 10 mins by Fluo4-AM dye based fluorescence assay", "assay_type": "functional, cell-based", "in_short": "(§4)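 HEK-293 cells transiently expressing the human mGluR with a promiscuous or chimeric G protein were serum-starved 3 h and loaded 1.5 h with 1 μM Fluo4-AM. Compound alone was added in assay buffer, and calcium fluorescence (ex 485/em 525) was recorded for 10 min as agonist readout.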"}, "[27]": {"target": "Metabotropic glutamate receptor 7 (Homo sapiens) (UniProt Q14831)", "sequence (Q14831 whole entry)": "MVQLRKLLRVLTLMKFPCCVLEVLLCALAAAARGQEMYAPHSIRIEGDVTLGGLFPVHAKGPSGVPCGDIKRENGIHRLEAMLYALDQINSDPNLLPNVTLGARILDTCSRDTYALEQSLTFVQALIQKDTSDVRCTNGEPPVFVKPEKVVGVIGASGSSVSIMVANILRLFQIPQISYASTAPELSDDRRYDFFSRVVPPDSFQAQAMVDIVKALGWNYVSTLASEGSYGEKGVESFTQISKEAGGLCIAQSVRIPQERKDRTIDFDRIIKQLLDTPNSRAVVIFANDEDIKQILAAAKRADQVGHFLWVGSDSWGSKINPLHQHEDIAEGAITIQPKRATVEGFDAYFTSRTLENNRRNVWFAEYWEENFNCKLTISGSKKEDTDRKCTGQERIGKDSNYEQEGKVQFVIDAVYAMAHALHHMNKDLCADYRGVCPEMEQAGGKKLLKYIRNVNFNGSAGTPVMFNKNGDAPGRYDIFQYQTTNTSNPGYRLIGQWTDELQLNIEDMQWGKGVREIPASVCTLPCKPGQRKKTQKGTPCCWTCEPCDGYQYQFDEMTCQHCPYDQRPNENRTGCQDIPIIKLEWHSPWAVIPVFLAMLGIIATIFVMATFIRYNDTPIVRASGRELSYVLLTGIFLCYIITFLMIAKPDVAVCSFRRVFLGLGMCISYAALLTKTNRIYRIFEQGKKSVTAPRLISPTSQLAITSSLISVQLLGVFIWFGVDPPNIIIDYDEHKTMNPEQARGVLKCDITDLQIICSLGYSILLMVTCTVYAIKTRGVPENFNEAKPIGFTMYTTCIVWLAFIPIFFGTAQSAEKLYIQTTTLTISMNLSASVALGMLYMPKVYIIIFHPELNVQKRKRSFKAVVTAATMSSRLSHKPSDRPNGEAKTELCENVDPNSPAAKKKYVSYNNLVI", "assay": "Activity at human mGlu7 receptor expressed in HEK293 cells co-expressing Gi/Gq assessed as effect on intracellular calcium level up to 10 uM after 10 mins by Fluo4-AM dye based fluorescence assay", "assay_type": "functional, cell-based", "in_short": "as §4"}},
  "note": "Activity calls are given as the source filed them. The rule behind the calls is not given here.",
  "data": [
    {"smiles": "O/N=c1\\cc(-c2cc3cccn3cn2)oc2ccc(OCCN3CCOCC3)cc12", "note": "[listing 1 of 2 here]", "values": [
      {"measurement": "Kp at 1 h", "setting": "[1]", "value": 3.3},
      {"measurement": "half-life", "setting": "[2]", "value": 4.5, "unit": "h"},
      {"measurement": "Activity", "setting": "[3]", "value": "Not Active"},
      {"measurement": "concentration at 0.5 h", "setting": "[4]", "value": 7.4, "unit": "µg/mL"},
      {"measurement": "concentration at 0.5 h", "setting": "[5]", "value": 390, "unit": "ng/g"},
      {"measurement": "Drug uptake(free)", "setting": "Brain [6]", "value": 91, "unit": "ng/g"},
      {"measurement": "EC50", "setting": "[7]", "value": 0.046, "unit": "µM"},
      {"measurement": "AUC(0-inf)", "setting": "[8]", "value": 0.166, "unit": "µg·h/mL"},
      {"measurement": "Ratio", "setting": "[9]", "value": 1.1},
      {"measurement": "bioavailability", "setting": "[10]", "value": 54, "unit": "%"},
      {"measurement": "AUC(0-inf)", "setting": "[11]", "value": 11.3, "unit": "µg·h/mL"},
      {"measurement": "concentration at 4 h", "setting": "[12]", "value": 322, "unit": "ng/g"},
      {"measurement": "t1/2", "setting": "Mus musculus [13]", "value": 0.2, "unit": "h"},
      {"measurement": "Cmax", "setting": "[14]", "value": 1.5, "unit": "µg/mL"},
      {"measurement": "Kp at 0.5 h", "setting": "[15]", "value": 3.1},
      {"measurement": "Drug uptake(free)", "setting": "Brain [16]", "value": 173, "unit": "ng/g"}
    ]},
    {"smiles": "O/N=c1\\cc(-c2cc3cccn3cn2)oc2ccc(OCCN3CCOCC3)cc12", "note": "[listing 2 of 2 here]", "values": [
      {"measurement": "Activity", "setting": "Rattus norvegicus", "value": "inactive"},
      {"measurement": "Activity", "setting": "Mus musculus [17]", "value": "Dose-dependent effect"},
      {"measurement": "Activity", "setting": "[18]", "value": "inactive"},
      {"measurement": "inhibition", "setting": "[19]", "value": "inactive"},
      {"measurement": "Activity", "setting": "[20]", "value": "inactive"},
      {"measurement": "Activity", "setting": "[21]", "value": "inactive"},
      {"measurement": "Activity", "setting": "[22]", "value": 23, "unit": "%"},
      {"measurement": "inhibition", "setting": "[23]", "value": 64, "unit": "%"},
      {"measurement": "Emax", "setting": "[24]", "value": 77, "unit": "%"},
      {"measurement": "Activity", "setting": "[25]", "value": "inactive"},
      {"measurement": "Activity", "setting": "[26]", "value": "inactive"},
      {"measurement": "Activity", "setting": "[27]", "value": "inactive"}
    ]}
  ]
}
